{"data": "Experimental data collected from several papers", "target": "PAS domain-containing serine/threonine-protein kinase (PASK, Homo sapiens, UniProt Q96RG2)", "note": "Protocols differ between the studies behind these lines."}
{"test": "enzyme activity, inhibitor, radiometric", "conditions": "1 µM", "endpoint": "remaining activity", "result": "98%", "SMILES": "CC(C)(C)c1nc(-c2cccc(NS(=O)(=O)c3c(F)cccc3F)c2F)c(-c2ccnc(N)n2)s1"}
{"test": "enzyme activity, inhibitor", "conditions": "0.3 µM", "endpoint": "inhibition", "result": "-5%", "SMILES": "CCN(CC)CCNC(=O)c1c(C)[nH]c(/C=C2\\C(=O)Nc3ccc(F)cc32)c1C"}
{"test": "enzyme activity, inhibitor", "conditions": "0.1 µM", "endpoint": "activity vs control", "result": "89%", "SMILES": "Cc1cc(NC(=O)c2cccc3cc(-c4cccc5[nH]nc(N)c45)ccc23)ccc1F"}
{"test": "enzyme activity, inhibitor", "conditions": "10 µM", "endpoint": "remaining activity", "result": "6%", "SMILES": "CCCOc1ccc(OC)c(F)c1C(=O)c1ccc(C(=O)N[C@@H]2CNC[C@H]2NC(=O)c2ccc3[nH]ncc3c2)cc1"}
{"test": "cell-free assay", "conditions": "0.5 µM", "endpoint": "remaining signal", "result": "91.3%", "SMILES": "O=C1NC(=O)c2cc(Nc3ccc(F)cc3)c(Nc3ccc(F)cc3)cc21"}
{"test": "enzyme activity, inhibitor", "conditions": "1 µM", "endpoint": "inhibition", "result": "-2%", "SMILES": "COc1cc2ncnc(Nc3ccc(Oc4ccccc4)cc3C)c2cc1OC"}
{"test": "enzyme activity, inhibitor", "conditions": "10 µM", "endpoint": "inhibition", "result": "11.2%", "SMILES": "Cc1ncc([N+](=O)[O-])n1C(=NO)c1ccccc1C(F)(F)F"}
{"test": "enzyme activity, inhibitor", "conditions": "0.3 µM", "endpoint": "inhibition", "result": "-6%", "SMILES": "CNC(=O)c1cc(Oc2ccc(NC(=O)Nc3ccc(Cl)c(C(F)(F)F)c3)cc2)ccn1"}
{"test": "enzyme activity, inhibitor", "conditions": "10 µM", "endpoint": "remaining activity", "result": "98%", "SMILES": "CCN(CC)c1ccc(C2=NNC(=O)CC2C)cc1[N+](=O)[O-] (stereo not shown)"}
{"test": "enzyme activity, inhibitor", "conditions": "10 µM", "endpoint": "inhibition", "result": "1%", "SMILES": "Cc1ccc(Nc2nccc(N(C)c3ccc4c(C)n(C)nc4c3)n2)cc1S(N)(=O)=O"}
{"test": "enzyme activity, inhibitor", "conditions": "1 µM", "endpoint": "remaining activity", "result": "92.3%", "SMILES": "CC(C)(O)[C@H]1CC[C@H](Nc2ccc3ncc(-c4cccc(C(F)(F)F)c4)n3n2)CC1"}
{"test": "enzyme activity, inhibitor", "conditions": "10 µM", "endpoint": "remaining activity", "result": "96.1%", "SMILES": "Cc1sc(C(=O)NC2COC2)cc1-n1cc(NC(=O)Nc2c(F)cccc2Cl)cn1"}
{"test": "cell-free assay", "conditions": "10 µM", "endpoint": "remaining signal", "result": "113%", "SMILES": "Cc1ccc(NC(=O)c2ccc(C)c(C(F)(F)F)c2)cc1C#Cc1nn(C2CCC(O)CC2)c2ncnc(N)c12 (stereo not shown)"}
